Assay results published in ChEMBL document CHEMBL4265915, “b-Annulated 1,4-dihydropyridines as Notch inhibitors” (Bioorg Med Chem Lett, 2018).

Legend:
[1] = target: T1, Neurogenic locus notch homolog protein 1 (Homo sapiens, UniProt P46531); test: Inhibition of Notch1 deltaE mutant (unknown origin) expressed in HEK293 cells after 16 hrs by […] luciferase reporter gene assay; assay type: cell-based
Target sequence in this assay (P46531 19-2555 limits assumed): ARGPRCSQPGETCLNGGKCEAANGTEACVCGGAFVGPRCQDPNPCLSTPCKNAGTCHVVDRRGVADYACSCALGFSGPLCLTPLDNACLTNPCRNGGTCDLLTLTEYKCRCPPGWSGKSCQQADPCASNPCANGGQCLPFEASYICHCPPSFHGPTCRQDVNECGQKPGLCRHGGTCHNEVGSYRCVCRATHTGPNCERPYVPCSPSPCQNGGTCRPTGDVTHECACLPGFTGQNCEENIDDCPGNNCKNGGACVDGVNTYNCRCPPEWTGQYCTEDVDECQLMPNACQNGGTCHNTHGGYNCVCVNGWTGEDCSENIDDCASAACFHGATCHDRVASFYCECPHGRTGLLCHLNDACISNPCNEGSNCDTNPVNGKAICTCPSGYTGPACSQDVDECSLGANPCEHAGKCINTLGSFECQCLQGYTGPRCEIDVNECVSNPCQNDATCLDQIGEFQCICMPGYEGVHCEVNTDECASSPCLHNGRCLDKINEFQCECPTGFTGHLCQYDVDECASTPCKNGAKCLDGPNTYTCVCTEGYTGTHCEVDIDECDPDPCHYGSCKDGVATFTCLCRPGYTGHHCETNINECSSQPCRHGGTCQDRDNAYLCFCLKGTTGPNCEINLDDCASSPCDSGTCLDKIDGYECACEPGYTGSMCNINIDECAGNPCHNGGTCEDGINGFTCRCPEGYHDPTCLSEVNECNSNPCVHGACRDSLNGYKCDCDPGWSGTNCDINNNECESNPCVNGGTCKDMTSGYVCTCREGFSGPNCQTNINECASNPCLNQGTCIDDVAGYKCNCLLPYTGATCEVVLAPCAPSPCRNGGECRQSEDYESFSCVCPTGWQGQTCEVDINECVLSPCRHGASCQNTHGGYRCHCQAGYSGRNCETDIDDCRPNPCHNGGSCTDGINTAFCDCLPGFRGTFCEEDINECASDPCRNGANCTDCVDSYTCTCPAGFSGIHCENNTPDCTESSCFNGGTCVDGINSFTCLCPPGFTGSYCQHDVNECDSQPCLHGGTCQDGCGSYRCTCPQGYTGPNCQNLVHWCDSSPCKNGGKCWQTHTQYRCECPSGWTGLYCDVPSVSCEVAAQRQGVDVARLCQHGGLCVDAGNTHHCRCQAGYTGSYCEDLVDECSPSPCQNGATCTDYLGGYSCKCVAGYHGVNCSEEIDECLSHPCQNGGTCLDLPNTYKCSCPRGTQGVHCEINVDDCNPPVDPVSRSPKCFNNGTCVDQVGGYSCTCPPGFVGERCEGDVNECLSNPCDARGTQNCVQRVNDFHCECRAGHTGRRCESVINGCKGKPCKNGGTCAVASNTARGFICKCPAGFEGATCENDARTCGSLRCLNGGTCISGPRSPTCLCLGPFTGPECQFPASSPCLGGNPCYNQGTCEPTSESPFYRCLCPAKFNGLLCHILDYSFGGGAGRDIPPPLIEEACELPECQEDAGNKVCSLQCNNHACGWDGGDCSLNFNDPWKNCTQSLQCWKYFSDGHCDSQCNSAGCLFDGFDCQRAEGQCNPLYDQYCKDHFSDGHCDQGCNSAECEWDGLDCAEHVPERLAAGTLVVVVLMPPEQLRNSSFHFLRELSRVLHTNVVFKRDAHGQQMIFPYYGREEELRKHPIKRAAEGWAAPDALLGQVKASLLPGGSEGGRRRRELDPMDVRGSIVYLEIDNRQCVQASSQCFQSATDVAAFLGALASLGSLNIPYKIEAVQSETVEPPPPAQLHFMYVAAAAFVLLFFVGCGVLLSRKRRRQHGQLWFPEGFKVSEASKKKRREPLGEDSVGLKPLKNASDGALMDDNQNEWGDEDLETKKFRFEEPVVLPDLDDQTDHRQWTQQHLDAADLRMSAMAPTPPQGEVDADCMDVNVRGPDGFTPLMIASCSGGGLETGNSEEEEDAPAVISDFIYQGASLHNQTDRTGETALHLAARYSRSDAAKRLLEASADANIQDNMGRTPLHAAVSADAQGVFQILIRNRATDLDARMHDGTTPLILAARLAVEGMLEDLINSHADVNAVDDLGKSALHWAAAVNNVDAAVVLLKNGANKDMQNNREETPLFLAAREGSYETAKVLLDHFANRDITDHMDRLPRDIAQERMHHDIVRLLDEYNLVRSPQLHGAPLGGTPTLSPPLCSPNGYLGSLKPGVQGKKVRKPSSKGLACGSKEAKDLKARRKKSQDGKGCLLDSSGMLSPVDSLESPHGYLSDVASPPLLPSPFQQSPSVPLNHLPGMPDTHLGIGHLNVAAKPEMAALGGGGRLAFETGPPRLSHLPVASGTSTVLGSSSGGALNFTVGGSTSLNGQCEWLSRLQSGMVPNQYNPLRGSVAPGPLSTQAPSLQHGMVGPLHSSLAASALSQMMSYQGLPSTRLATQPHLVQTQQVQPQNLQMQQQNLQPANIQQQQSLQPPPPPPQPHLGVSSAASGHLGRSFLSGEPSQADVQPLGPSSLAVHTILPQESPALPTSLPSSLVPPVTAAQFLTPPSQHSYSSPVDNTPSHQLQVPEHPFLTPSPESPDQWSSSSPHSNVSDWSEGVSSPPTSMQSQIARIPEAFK

HCT-116 [2] = test: Antiproliferative activity against human HCT116 cells after 72 hrs by SYBR green dye based fluorescence assay; assay type: functional, cell-based; conditions: for IC50: HCT-116, 72 h
How it was run: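 HCT-116 colon cancer cells were incubated for 72 h with a concentration series of test agent, with a vehicle-treated control. Proliferation was measured, and the IC50 was derived from the dose-response curve.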

HCT-116 [3] = test: Potency index, ratio of DAPM IC50 to compound IC50 for antiproliferative activity against human HCT116 cells; assay type: functional
[4] = target: T1, Neurogenic locus notch homolog protein 1; test: Potency index, ratio of FLI-06 IC50 to compound IC50 for inhibition of Notch1 deltaE mutant (unknown origin)
Target sequence in this assay (P46531 whole entry): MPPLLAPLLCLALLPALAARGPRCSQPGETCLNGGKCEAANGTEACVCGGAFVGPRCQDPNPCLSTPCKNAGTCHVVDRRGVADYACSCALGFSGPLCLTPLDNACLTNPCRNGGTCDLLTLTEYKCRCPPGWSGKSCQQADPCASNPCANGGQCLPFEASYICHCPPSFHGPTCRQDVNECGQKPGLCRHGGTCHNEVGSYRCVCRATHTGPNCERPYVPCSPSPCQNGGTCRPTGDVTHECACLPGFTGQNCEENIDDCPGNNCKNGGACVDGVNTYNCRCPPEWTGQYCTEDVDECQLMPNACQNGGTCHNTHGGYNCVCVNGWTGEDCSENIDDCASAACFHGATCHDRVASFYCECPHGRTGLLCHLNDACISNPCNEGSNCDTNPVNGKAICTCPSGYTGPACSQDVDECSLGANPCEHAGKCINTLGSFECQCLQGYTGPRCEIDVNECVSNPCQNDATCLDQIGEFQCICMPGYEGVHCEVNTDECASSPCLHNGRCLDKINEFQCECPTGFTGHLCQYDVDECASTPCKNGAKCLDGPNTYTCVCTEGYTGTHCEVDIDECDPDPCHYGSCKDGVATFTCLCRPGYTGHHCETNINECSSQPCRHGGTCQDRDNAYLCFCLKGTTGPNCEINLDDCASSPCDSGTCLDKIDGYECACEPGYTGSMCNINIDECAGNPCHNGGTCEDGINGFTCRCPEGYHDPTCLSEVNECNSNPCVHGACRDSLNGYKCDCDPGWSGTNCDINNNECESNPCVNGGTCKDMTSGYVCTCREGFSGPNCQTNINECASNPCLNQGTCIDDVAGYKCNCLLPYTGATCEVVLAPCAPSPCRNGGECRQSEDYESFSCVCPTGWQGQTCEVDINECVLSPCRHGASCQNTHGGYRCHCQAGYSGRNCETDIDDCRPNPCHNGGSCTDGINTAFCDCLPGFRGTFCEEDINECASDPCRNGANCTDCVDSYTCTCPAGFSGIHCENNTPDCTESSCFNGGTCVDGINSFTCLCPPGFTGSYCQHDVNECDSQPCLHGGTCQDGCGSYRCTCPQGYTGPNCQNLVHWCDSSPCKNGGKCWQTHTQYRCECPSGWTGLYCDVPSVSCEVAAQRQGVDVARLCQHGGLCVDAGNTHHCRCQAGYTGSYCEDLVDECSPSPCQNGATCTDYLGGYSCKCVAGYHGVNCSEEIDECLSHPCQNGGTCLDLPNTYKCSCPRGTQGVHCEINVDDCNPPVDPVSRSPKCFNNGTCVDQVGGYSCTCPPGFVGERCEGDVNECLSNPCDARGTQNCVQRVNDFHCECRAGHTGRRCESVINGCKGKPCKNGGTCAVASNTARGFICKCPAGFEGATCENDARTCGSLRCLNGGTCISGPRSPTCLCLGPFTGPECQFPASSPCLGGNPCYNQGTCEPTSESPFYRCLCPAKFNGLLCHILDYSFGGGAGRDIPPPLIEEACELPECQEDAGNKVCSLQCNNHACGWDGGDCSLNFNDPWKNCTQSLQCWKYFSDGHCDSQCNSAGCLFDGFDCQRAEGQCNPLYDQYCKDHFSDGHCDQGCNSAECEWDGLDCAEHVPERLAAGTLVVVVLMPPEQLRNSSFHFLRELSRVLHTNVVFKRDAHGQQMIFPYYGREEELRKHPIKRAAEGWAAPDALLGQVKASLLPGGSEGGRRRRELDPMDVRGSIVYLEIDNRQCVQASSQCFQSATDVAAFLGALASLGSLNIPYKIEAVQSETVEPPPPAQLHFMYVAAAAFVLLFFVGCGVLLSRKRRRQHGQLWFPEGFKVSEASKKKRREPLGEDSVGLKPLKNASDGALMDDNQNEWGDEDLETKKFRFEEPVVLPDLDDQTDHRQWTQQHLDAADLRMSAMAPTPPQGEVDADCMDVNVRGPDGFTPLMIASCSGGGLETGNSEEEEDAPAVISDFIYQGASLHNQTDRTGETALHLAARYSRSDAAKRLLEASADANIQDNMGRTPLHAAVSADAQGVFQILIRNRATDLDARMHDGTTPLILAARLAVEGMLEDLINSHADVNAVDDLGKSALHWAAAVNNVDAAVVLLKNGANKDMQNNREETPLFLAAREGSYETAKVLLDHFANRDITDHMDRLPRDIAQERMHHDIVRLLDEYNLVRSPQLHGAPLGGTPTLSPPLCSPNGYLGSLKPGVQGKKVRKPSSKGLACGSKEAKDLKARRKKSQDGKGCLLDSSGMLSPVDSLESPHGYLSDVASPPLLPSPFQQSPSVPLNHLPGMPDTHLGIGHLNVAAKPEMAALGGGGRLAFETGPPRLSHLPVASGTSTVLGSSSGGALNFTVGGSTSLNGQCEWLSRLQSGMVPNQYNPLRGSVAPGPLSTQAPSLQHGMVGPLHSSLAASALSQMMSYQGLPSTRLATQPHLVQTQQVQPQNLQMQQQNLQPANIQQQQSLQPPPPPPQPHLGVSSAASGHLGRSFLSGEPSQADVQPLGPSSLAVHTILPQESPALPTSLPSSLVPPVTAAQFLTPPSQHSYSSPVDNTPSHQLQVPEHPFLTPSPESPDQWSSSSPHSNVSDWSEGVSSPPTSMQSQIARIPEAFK

Compound	IC50 [1] [µM]	other results
CC1=C(C(=O)OC2CCCCC2)C(c2cccc(Br)c2)C2=C(CC(C)(C)CC2=O)N1 (configuration not stated)	4.15	–
CC1=C(C(=O)OCC2CCN(C(=O)OC(C)(C)C)CC2)C(c2ccc3c(c2)OCCO3)C2=C(CC(C)(C)CC2=O)N1 (configuration not stated)	1.52	–
CC1=C(C(=O)OCC2CCN(C(=O)OC(C)(C)C)CC2)C(c2cccc(-c3ccc4[nH]ccc4c3)c2)C2=C(CC(C)(C)CC2=O)N1 (configuration not stated)	0.77	–
CC1=C(C(=O)OC2CCCCC2)C(c2cccc(C#N)c2)C2=C(CC(C)(C)CC2=O)N1 (configuration not stated)	43.2	–
CC1=C(C(=O)OC2CCCCC2)C(c2ccc3c(c2)OCCO3)C2=C(CC(C)(C)CC2=O)N1 (configuration not stated)	12.3	–
COC(=O)[C@@H](NC(=O)[C@H](C)NC(=O)Cc1cc(F)cc(F)c1)c1ccccc1	–	Activity (HCT-116 [2]): Dose-dependent effect; IC50 (HCT-116 [2]): 12 µM
CC1=C(C(=O)OCC2CCN(C(=O)OC(C)(C)C)CC2)C(c2ccc(-c3ccccc3)cc2)C2=C(CC(C)(C)CC2=O)N1 (configuration not stated)	> 10	–
CC1=C(C(=O)OC23CC4CC(CC(C4)C2)C3)C(c2cccc(Br)c2)C2=C(CC(C)(C)CC2=O)N1 (configuration not stated)	> 10	–
CC1=C(C(=O)OCC2CCN(C(=O)OC(C)(C)C)CC2)C(c2ccc3ccccc3n2)C2=C(CC(C)(C)CC2=O)N1 (configuration not stated)	0.33	–
CC1=C(C(=O)OC2CCCCC2)C(c2ccc([N+](=O)[O-])cc2)C2=C(CC(C)(C)CC2=O)N1 (configuration not stated)	2.51	Activity (HCT-116 [2]): Dose-dependent effect; IC50 (HCT-116 [2]): 1.8 µM
CC1=C(C(=O)OCc2cnccn2)C(c2cccc(Br)c2)C2=C(CC(C)(C)CC2=O)N1 (configuration not stated)	0.86	–
CC1=C(C(=O)O[C@H](CC#N)c2ccccc2)C(c2cccc(Br)c2)C2=C(CC(C)(C)CC2=O)N1 (some centres not stated)	> 10	–
CC1=C(C(=O)OC2CCCCC2)C(c2cccc(C(F)(F)F)c2)C2=C(CC(C)(C)CC2=O)N1 (configuration not stated)	14.7	–
CC1=C(C(=O)OCc2ccc(C(C)(C)C)cc2)C(c2cccc(Br)c2)C2=C(CC(C)(C)CC2=O)N1 (configuration not stated)	4.27	–

The next lines start with results.

IC50 [1] [µM]	Compound	other results
0.22	CC1=C(C(=O)OCC2CCN(C(=O)OC(C)(C)C)CC2)C(c2cccc(C#N)c2)C2=C(CC(C)(C)CC2=O)N1 (configuration not stated)	–
0.64	CC1=C(C(=O)OCC2CCN(C(=O)OC(C)(C)C)CC2)C(c2cc(Cl)cc(Cl)c2)C2=C(CC(C)(C)CC2=O)N1 (configuration not stated)	–
3.32	CC1=C(C(=O)OCC2CCN(C(=O)OC(C)(C)C)CC2)C(c2cccc(C(C)C)c2)C2=C(CC(C)(C)CC2=O)N1 (configuration not stated)	–
2.59	CC1=C(C(=O)OCC2CCN(C(=O)OC(C)(C)C)CC2)[C@@H](c2cccc(Br)c2)C2=C(CC(C)(C)CC2=O)N1	–
> 10	CC1=C(C(=O)OCC2CCN(C(=O)OC(C)(C)C)CC2)C(c2ccc(Br)cc2F)C2=C(CC(C)(C)CC2=O)N1 (configuration not stated)	–
> 10	CC1=C(C(=O)OC2CCN(C(=O)OC(C)(C)C)CC2)C(c2cccc(Br)c2)C2=C(CC(C)(C)CC2=O)N1 (configuration not stated)	–
0.76	CC1=C(C(=O)OCC2CCN(C(=O)OC(C)(C)C)CC2)C(c2cccc(C(F)(F)F)c2)C2=C(CC(C)(C)CC2=O)N1 (configuration not stated)	–
> 10	CC1=C(C(=O)OCC2CCN(C(=O)OC(C)(C)C)CC2)C(c2cccc([N+](=O)[O-])c2)C2=C(CC(C)(C)CC2=O)N1 (configuration not stated)	–
0.13	CC1=C(C(=O)OCC2CCN(C(=O)OC(C)(C)C)CC2)[C@H](c2cccc(Br)c2)C2=C(CC(C)(C)CC2=O)N1	Activity (HCT-116 [2]): Dose-dependent effect; IC50 (HCT-116 [2]): 0.22 µM; Ratio IC50 (HCT-116 [3]): 55; Ratio IC50 [4]: 20
0.36	CC1=C(C(=O)OCC2CCN(C(=O)OC(C)(C)C)CC2)C(c2cccc(Br)c2)C2=C(CC(C)(C)CC2=O)N1 (configuration not stated)	–
2.95	CC1=C(C(=O)OCCC2CCN(C(=O)OC(C)(C)C)CC2)C(c2cccc(Br)c2)C2=C(CC(C)(C)CC2=O)N1 (configuration not stated)	–
